Published values collected from several papers.
Compare with care: the assays were run in different laboratories.
Target: Serine/threonine-protein kinase MRCK alpha (CDC42BPA, Homo sapiens, UniProt Q5VT25)

SMILES | observed | mode | technique | tested at | quantity | result
COc1cc2ncnc(Nc3ccc(Oc4ccccc4)c(C)c3C)c2cc1OC | enzyme activity | inhibitor |  | 1 µM | inhibition | -6%
CS(=O)(=O)CCNCc1ccc(-c2ccc3ncnc(Nc4ccc(OCc5cccc(F)c5)c(Cl)c4)c3c2)o1 | cell-free assay |  |  | 0.5 µM | remaining signal | 88.2%
O=C(NS(=O)(=O)c1ccc(NCC2CCOCC2)c([N+](=O)[O-])c1)c1ccc(N2CCN(Cc3ccc(C(F)(F)F)cc3-c3ccc(Cl)cc3)CC2)cc1Oc1cnc2[nH]ccc2c1 | cell-free assay |  | competition with immobilised ligand | 1 µM | remaining binding | 96%
CCOc1cc(-c2nncn2C)ccc1Nc1ncc2cc(C)nc(NCC(C)(C)C)c2n1 | enzyme activity | inhibitor | FRET | 1 µM | inhibition | < 15%
CCN(CC)CCNC(=O)c1c(C)[nH]c(/C=C2\C(=O)Nc3ccc(F)cc32)c1C | enzyme activity | inhibitor |  | 10 µM | inhibition | 10%
CSc1cccnc1N1CCN(Cc2nc3ccccc3[nH]2)CC1 | cell-free assay |  | competition with immobilised ligand | 1 µM | remaining binding | 100%
Cc1ccc(C(=O)Nc2ccc(CN3CCN(C)CC3)c(C(F)(F)F)c2)cc1C#Cc1cnc2cccnn12 | enzyme activity | inhibitor |  | 23.5 nM | remaining activity | 99%
CN1CC(Oc2cnc(C#N)cc2-c2ccn3nc(NC(=O)C4CC4)cc3c2)C1 | enzyme activity | inhibitor |  | 1 µM | inhibition | -14%
CCS(=O)(=O)c1cc2cc(C[C@](O)(CC(C)(C)c3ccc(F)cc3C(N)=O)C(F)(F)F)[nH]c2cn1 | cell-free assay |  | competition with immobilised ligand | 1 µM | remaining binding | 89%
O=C1Nc2ccc(Cl)cc2C1=Cc1cc(Cl)c(O)c(Cl)c1 | cell-free assay |  |  | 0.5 µM | remaining signal | 96.1%
CC(C)(C)c1nc(-c2cccc(NS(=O)(=O)c3c(F)cccc3F)c2F)c(-c2ccnc(N)n2)s1 | enzyme activity | inhibitor | radiometric | 1 µM | remaining activity | 88%
CNC(=O)c1cc(Oc2ccc(NC(=O)Nc3ccc(Cl)c(C(F)(F)F)c3)cc2)ccn1 | enzyme activity | inhibitor |  | 10 µM | inhibition | 2%
O=C(Nc1cnn(-c2csc(C(=O)NC3COC3)c2)c1)Nc1ccccc1Cl | enzyme activity | inhibitor |  | 5 µM | remaining activity | 99.3%
CCN(CC)c1ccc(C2=NNC(=O)CC2C)cc1[N+](=O)[O-] (centres unmarked) | enzyme activity | inhibitor |  | 10 µM | remaining activity | 78%
CNCc1ccccc1-c1csc([C@@H](C)Nc2nc(C)nc3cc(OC)c(OC)cc23)c1 | cell-free assay |  | competition with immobilised ligand | 1 µM | remaining binding | 67%
Cc1ccc(NC(=O)c2ccc(C)c(C(F)(F)F)c2)cc1C#Cc1nn(C2CCC(O)CC2)c2ncnc(N)c12 (centres unmarked) | cell-free assay | inhibitor |  | 10 µM | remaining signal | 101%
O=C(O)c1cc(-c2ccc(C3CCNCC3)cc2)c2ccc(-c3ccc(C(F)(F)F)cc3)cc2c1 | cell-free assay |  | competition with immobilised ligand | 1 µM | remaining binding | 100%
CC(C)(O)[C@H]1CC[C@H](Nc2ccc3ncc(-c4cccc(C(F)(F)F)c4)n3n2)CC1 | enzyme activity | inhibitor |  | 1 µM | remaining activity | 95.8%
CC(C)(O)c1cncc(-c2nc3ccc(F)cc3n2C2CC2)c1 | cell-free assay |  | competition with immobilised ligand | 1 µM | remaining binding | 100%
Cc1cnc(NC2CCOCC2)nc1-n1cnc(C(=O)NC(CN)c2cc(F)cc(Cl)c2)c1 (centres unmarked) | enzyme activity | inhibitor | radiometric | 1 µM | remaining activity | 64%
COc1ccc2cc(OCC3(C(=O)O)CN(C(=O)c4ccc(F)cc4)C3)ccc2c1 | cell-free assay |  | competition with immobilised ligand | 1 µM | remaining binding | 100%
Cc1ccc(Nc2nccc(N(C)c3ccc4c(C)n(C)nc4c3)n2)cc1S(N)(=O)=O | enzyme activity | inhibitor |  | 0.3 µM | inhibition | 9%
CCCOc1ccc(OC)c(F)c1C(=O)c1ccc(C(=O)N[C@@H]2CNC[C@H]2NC(=O)c2ccc3[nH]ncc3c2)cc1 | enzyme activity | inhibitor |  | 0.5 µM | remaining activity | 27%
